Screens from PubChem BioAssay.
TAAR1 agonist: human TAAR1 agonists, primary screen, Fluo-8 calcium fluorescence, CHO RD-HGA16 cells; Trace amine-associated receptor 1 (Homo sapiens), Q96RJ0; vehicle wells 0%, saturating PEA agonist 100%; activation, % at 3 µM; hit rate 0.99% among 360,000;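 active = activation above the mean activation of all test compounds in the run plus 3 SD, cut at about 38% in these data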
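Test system: RD-HGA16 (CHO) cells co-expressing Gα16 and hTAAR1 / Benchmarks: DMSO vehicle as 0%, PEA at EC100 as 100% / Repeats: no replicates (n 1) / Measure: % activation from peak over basal fluorescence ratio, DMSO-to-PEA scaled / Timing: 17-24 h plating, Fluo-8 75 min 37 °C, 30 min RT / Technique: kinetic Fluo-8 calcium fluorescence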
OX1R antag-1: OX1R (HCRTR1) antagonists, primary screen, fluorescence, CHO/OX1R cells, Fluo-8 calcium, orexin A | Orexin/Hypocretin receptor type 1 (Homo sapiens), O43613 | Fluo-8 calcium fluorescence | inhibition, % at 5 µM | hit rate 0.43% among 330,000 | AID 434989, 2010;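 active = inhibition above its plate's threshold, mean inhibition of all tested compounds on the plate plus 3 SD, cut at about 37% in these data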;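 also: 0% = orexin A challenge wells and 100% = SB-334867-A antagonist wells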
Target sequence (O43613 whole entry, looked up): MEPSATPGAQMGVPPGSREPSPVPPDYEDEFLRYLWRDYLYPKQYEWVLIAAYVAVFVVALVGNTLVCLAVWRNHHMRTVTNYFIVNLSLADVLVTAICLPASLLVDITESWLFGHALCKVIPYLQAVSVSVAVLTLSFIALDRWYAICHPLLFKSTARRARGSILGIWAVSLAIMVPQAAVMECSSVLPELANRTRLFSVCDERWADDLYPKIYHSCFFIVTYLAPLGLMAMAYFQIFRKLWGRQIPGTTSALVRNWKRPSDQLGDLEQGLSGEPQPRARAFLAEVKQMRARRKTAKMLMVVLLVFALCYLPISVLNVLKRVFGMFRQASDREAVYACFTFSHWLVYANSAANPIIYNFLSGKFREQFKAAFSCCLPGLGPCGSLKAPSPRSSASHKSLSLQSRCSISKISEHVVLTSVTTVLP
CHO parental Ca: ATP-evoked calcium signal inhibitors, parental CHO, primary screen, counter-screen for OX1R antagonist project, cell-based, fluorescence, Fluo-8 calcium dye; parental CHO-K1, ATP-induced calcium, Fluo-8 fluorescence; inhibition, % at 5.6 µM; hit rate 0.63% among 330,000; AID 463079, 2010;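 active = inhibition above that plate's mean sample inhibition plus 3 SD, cut at about 26% in these data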;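 also: 0% = ATP-challenged DMSO wells and 100% = DMSO wells without ATP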
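material = parental CHO cells | also added = ATP as calcium-mobilizing challenge | dosing = single point at 5.6 µM | detection = intracellular calcium via Fluo-8 no-wash fluorescent dye | read-out = % inhibition | benchmarks = low control ATP plus DMSO, high control DMSO only | repeats = one well per compound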
TAAR1 antag: human TAAR1 antagonists, primary screen, Fluo-8 calcium fluorescence, CHO RD-HGA16 cells; antagonist; hit rate 1.5% among 360,000; inhibition, % at 3 µM;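 active = inhibition above a per-plate cutoff, the mean inhibition of test compounds on that plate plus 3 SD, cut at about 49% in these data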;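 also: 0% = DMSO plus EC80 beta-PEA response and 100% = DMSO alone without agonist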
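Assay system: CHO-derived RD-HGA16 cells stably expressing human TAAR1 plus Gα16. Timing: 140 s kinetic read after compound, 140 s after agonist. Technique: kinetic Fluo-8 calcium fluorescence measurement. Measure: % inhibition of agonist calcium response.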
OX1R antag-2: antagonists of human orexin 1 receptor (OX1R); hit rate 1.8% among 330,000; AID 485270, 2010; Orexin/Hypocretin receptor type 1 (Homo sapiens), O43613; inhibition, % at 6.6 µM; OX1R-expressing cells, FRET antagonist read-out; in the data active = inhibition mostly above about 38%, no sharp cut-off; inactive = mostly below about 40%;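 also: 0% = agonist challenge alone and 100% = reference antagonist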
OX1R HTRF conf: OX1R (HCRTR1) antagonists, confirmation, cell-based, HTRF. shares compounds with OX1R antag-2. OX1R-expressing cells, HTRF antagonist assay. inhibition, % at 6.6 µM. hit rate 49% among 1,800; in the data active = inhibition above about 55%;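 also: CHO cells expressing OX1R stimulated with orexin A at about EC80; 0% = agonist challenge alone and 100% = reference antagonist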
CHO-K1 HTRF cnt: signal inhibition in parental CHO-K1 cells, counter-screen for OX1R antagonist project, cell-based, HTRF. shares compounds with OX1R antag-2. HTRF counterscreen. inhibition, % at 6.6 µM. hit rate 48% among 1,800; in the data active = inhibition above about 17%;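 also: 0% = agonist challenge with vehicle and 100% = vehicle alone without agonist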
* = called active by the depositor; · = no result given. Rows were chosen to be rich in hits. Some 3.9% of all compounds tested hit in one or more screens of this group.

SMILES | TAAR1 agonist | OX1R antag-1 | CHO parental Ca | TAAR1 antag | OX1R antag-2 | OX1R HTRF conf | CHO-K1 HTRF cnt
O=C(CSc1nc(O)c(C2CCCCC2)c(=O)[nH]1)Nc1ccccc1Cl | 0 | -10 | -13 | -4 | 79* | 20 | 1
CCn1c(=O)cc(OCC(=O)Nc2ccc(OC)c(OC)c2)c2ccccc21 | 7 | -11 | -6 | 1 | 82* | 21 | 4
CCOC(=O)/C(C#N)=C\C=C1C=CN(C)C=C1 | 25 | 3 | 6 | 21 | 100* | 51 | 62*
Cc1cc(/C=N\NC(=O)CC(=O)NC2CCCCC2)c(C)n1-c1cccc(Cl)c1Cl | 13 | -5 | -17 | 42 | 7 | · | ·
Cc1cccc(OCCC(=O)Nc2ccc(C)c(S(=O)(=O)N3CCOCC3)c2)c1 | 8 | -6 | -9 | 5 | 11 | · | ·
CN(CCCC(=O)NC1CC(C)(C)NC(C)(C)C1)S(=O)(=O)c1ccc([N+](=O)[O-])cc1 | 7 | -5 | -11 | 2 | 79* | 45 | 59*
CCOC(=O)c1cc2c(=O)n3ccccc3nc2n(CCCOC)c1=NC(=O)C(C)(C)C | 0 | -41 | -21 | -4 | 84* | 21 | 27*
C=CCNc1ncnc2c1ncn2[C@H]1CN(C2CCCC2)C[C@@H](CO)O1 | 1 | · | · | -13 | · | · | ·
COC(=O)[C@]12C[C@H](CC(=O)NCc3ccc(C)o3)C(=O)N(Cc3ccccc3)C1=C[C@H](C(C)(C)C)O[C@@H]2C | -2 | · | · | -44 | · | · | ·
NC(=O)c1ccc(/C=N/O)nc1 | 5 | -14 | -9 | 8 | 26 | · | ·
Cc1ccc2nsnc2c1S(=O)(=O)NCc1ccncc1 | 12 | -12 | -10 | -18 | 103* | 31 | 37*
COc1ccc2nc(Nc3nc(C)c(C(C)=O)s3)sc2c1 | -2 | 4 | -24 | 0 | 81* | 52 | 2
Cc1cnn(C(=S)NCc2ccc(Cl)cc2)c1 | 9 | 1 | -3 | 4 | 6 | · | ·
CCCCN(CC)CCCNC(=O)c1cc2cc3ccc(OC)cc3nc2o1 | 12 | -20 | -25 | -1 | 104* | 45 | 49*
Cn1c(SCC2CCCO2)nnc1-c1ccncc1 (stereo unspecified) | 4 | -6 | -9 | -14 | -8 | · | ·
CC1(C)CC(NC(=O)c2cc([N+](=O)[O-])cc([N+](=O)[O-])c2)CC(C)(C)N1 | 1 | -2 | -6 | -7 | 98* | 78* | 78*
CC(=O)c1ccc(N(C(=O)CNC(=O)c2ccco2)C(C(=O)NC2CCCC2)c2ccncc2)cc1 (stereo unspecified) | -2 | 0 | 5 | -10 | 18 | · | ·
O=C(O)c1cccc(Nc2nc(-c3ccccc3)nc3ccccc23)c1 | 2 | 10 | 1 | 20 | 6 | · | ·
O=C(N/N=C/c1ccccn1)c1ccc([N+](=O)[O-])cc1 | 0 | -12 | -6 | -1 | 83* | 46 | 42*
CCc1nc(Nc2ccc(F)cc2)c2oc3ccccc3c2n1 | 8 | -46 | -33 | 8 | 0 | · | ·
CCCN(CCC)CCCNC(=O)c1cc2cc3ccc(OC)cc3nc2o1 | 8 | -14 | -7 | -13 | 123* | 36 | 58*
COc1cccc(CNC(=O)[C@@H]2CCCN2C(=O)[C@@H]2CCCN2C(=O)c2cccc3ccccc23)c1 | 1 | · | · | 17 | · | · | ·
CCn1c2ccccc2c2cc(NC(=O)COC(=O)c3cc(OC)c(OC)cc3OC)ccc21 | 0 | 19 | -17 | 16 | 80* | 89* | 12
O=c1[nH]c2cc([N+](=O)[O-])c(NCCO)c([N+](=O)[O-])c2[nH]1 | 5 | -19 | -7 | 4 | 124* | 89* | 96*
O=C(NCc1ccco1)C1CCCN(S(=O)(=O)c2cccc3nsnc23)C1 (stereo unspecified) | 3 | -13 | 3 | 20 | 78* | 31 | 34*
SMILES | TAAR1 agonist | OX1R antag-1 | CHO parental Ca | TAAR1 antag | OX1R antag-2 | OX1R HTRF conf | CHO-K1 HTRF cnt
CCOC(=O)N1CCN(C(=O)CSc2ccc(C(=O)OC)cc2[N+](=O)[O-])CC1 | 1 | -30 | -18 | -16 | 35 | · | ·
NC(=O)CSc1ncc(-c2ccc([N+](=O)[O-])cc2)[nH]1 | 2 | -9 | -2 | -8 | 80* | 40 | 33*
CSc1nc2n(n1)C(c1cccs1)C1=C(CCCC1=O)N2 (stereo unspecified) | 2 | -11 | -12 | -13 | 106* | 16 | 3
Cc1ccsc1C(=O)N1CCCC(C)(C(=O)O)C1 (stereo unspecified) | 1 | · | · | -6 | · | · | ·
Cc1ccc([C@H]2C[C@H](O)[C@@H](n3cc(C4CC4)nn3)CN2C(=O)C2CCCCC2)cc1 | 3 | · | · | -11 | · | · | ·
COc1ccc(/C=c2\s/c(=C/C(=O)c3ccc(C)cc3)[nH]c2=O)cc1OC | 18 | 12 | -9 | 36 | 82* | 84* | 19*
Cc1cc2ccc(C)c(C)c2nc1SCC(=O)c1cccs1 | 8 | -22 | -14 | -1 | 12 | · | ·
O=C(N/N=C/c1cc([N+](=O)[O-])ccc1N1CCNCC1)c1ccc([N+](=O)[O-])cc1 | 5 | -8 | -12 | 5 | 78* | 52 | 69*
O=C(NCc1ccco1)C(NS(=O)(=O)c1cccc2nsnc12)c1ccccc1 (stereo unspecified) | 3 | -28 | -29 | 2 | 92* | 61* | 28*
CCOC(=O)C1CSCCS(=O)(=O)N1Cc1cccc(F)c1 (stereo unspecified) | 1 | · | · | 6 | · | · | ·
CCOc1ccccc1NC(=O)CCN(c1ccc(C)cc1)S(=O)(=O)c1ccccc1 | -1 | 1 | -23 | -6 | 55 | · | ·
CCOC(=O)c1nn(-c2ccccc2)c(=O)c(C#N)c1C | 5 | -13 | -10 | -2 | 145* | 48 | 81*
O=C(COC(=O)CN1C(=O)C(=O)c2ccccc21)OCN1C(=O)c2ccccc2C1=O | 0 | -15 | -1 | -8 | 84* | 19 | 6
N#C/C(=C\c1c(Oc2ccccc2F)nc2ccccn2c1=O)C(=O)NC1CCS(=O)(=O)C1 (stereo unspecified) | 2 | -17 | -10 | 8 | 89* | 30 | 36*
Nc1nc(N)c2c(ccc3c2ccn3Cc2cccc([N+](=O)[O-])c2)n1 | 1 | · | · | -10 | · | · | ·
O=C(C1CCCN(S(=O)(=O)c2ccccc2[N+](=O)[O-])C1)N1CCCC1 (stereo unspecified) | 0 | 22 | 1 | 2 | 122* | 27 | 4
COc1ccc(/C=C/C(=O)NC(=S)Nc2ccccc2)cc1OC | 1 | -16 | -4 | 11 | 2 | · | ·
